pIC50: −log10 of the molar value. Activity calls are given as the source filed them. No cut-off for these calls is given here.
What was measured:
DNA topoisomerase 1 = target: T1, DNA topoisomerase 1 (Homo sapiens, UniProt P11387); assay: Inhibition of human Top1B expressed in Top1B deficient Saccharomyces cerevisiae EKY3 assessed as decrease in relaxation of supercoiled pSK DNA preincubated for 15 mins followed by DNA addition and measured after 1 to 16 mins by agarose gel electrophoresis; conditions: for pIC50: read-out: IC50
T1 sequence (P11387 whole entry): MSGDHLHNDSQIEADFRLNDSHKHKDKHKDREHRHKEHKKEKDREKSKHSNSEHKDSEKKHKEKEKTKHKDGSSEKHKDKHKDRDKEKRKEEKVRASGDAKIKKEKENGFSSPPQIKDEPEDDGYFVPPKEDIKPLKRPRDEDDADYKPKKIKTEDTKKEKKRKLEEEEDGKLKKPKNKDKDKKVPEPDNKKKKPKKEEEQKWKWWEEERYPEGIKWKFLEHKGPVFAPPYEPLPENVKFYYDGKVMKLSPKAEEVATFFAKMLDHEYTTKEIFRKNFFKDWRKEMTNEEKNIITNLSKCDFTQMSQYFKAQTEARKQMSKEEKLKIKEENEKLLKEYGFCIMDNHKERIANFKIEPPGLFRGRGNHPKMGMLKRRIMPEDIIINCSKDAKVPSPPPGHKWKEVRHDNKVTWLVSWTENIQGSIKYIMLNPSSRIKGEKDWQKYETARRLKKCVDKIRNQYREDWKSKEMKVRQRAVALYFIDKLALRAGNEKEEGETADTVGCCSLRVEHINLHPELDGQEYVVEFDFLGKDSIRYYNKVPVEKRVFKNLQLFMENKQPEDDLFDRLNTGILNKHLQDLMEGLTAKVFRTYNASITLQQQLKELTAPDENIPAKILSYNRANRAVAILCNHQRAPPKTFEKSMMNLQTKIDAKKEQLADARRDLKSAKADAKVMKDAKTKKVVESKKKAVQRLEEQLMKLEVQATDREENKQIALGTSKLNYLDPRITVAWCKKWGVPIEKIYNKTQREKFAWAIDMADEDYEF
Summary of the method: (§1)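 Recombinant LTopIB or hTopIB from TopIB-deficient yeast EKY3 (galactose-induced), purified on phosphocellulose then phenyl-Sepharose. Enzyme (1 unit) preincubated with compound for 15 min at 37 °C. Then 0.5 μg supercoiled pSK DNA added in 10 mM Tris-HCl pH 7.5, 5 mM MgCl₂, 0.1 mM EDTA, 50 mM KCl, BSA. Incubated at 37 °C, stopped with 1% SDS. Agarose gel; relaxed and supercoiled bands quantified.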

Leishmania infantum [1] = assay: Leishmanicidal activity against amastigote stage of iRFP expressing Leishmania infantum BCN150 infected in BALB/c mouse splenocytes assessed as decrease in parasite viability after 72 hrs; format: functional, organism-based; conditions: BCN150, 72 h
Summary of the method: (§2)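 Female BALB/c mice infected intravenously with metacyclic L. infantum-iRFP promastigotes. After 5 weeks, spleens collagenase-digested (2 mg/mL, 20 min, 37 °C); splenocytes plated in RPMI with 20% FCS. Compounds added at 10 to 0.07 μM for 72 h. Infrared emission read at 708 nm; IC50 is the 50% reduction versus DMSO control. SI = CC50 in uninfected splenocytes / amastigote IC50.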

Leishmania donovani = assay: Inhibition of Leishmania donovani Top1B expressed in Top1B deficient Saccharomyces cerevisiae EKY3 assessed as decrease in relaxation of supercoiled pSK DNA at 100 uM at 37 degC preincubated for 15 mins followed by DNA addition and measured after 1 to 16 mins by agarose gel electrophoresis; summary of the method: as §1
Leishmania infantum [2] = assay: Leishmanicidal activity against promastigote stage of iRFP expressing Leishmania infantum BCN150 assessed as decrease in parasite viability; format: functional, organism-based
Summary of the method: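 Promastigotes grown in M199 with 10% heat-inactivated FCS, seeded at 10^6 cells/mL. Compounds given as three-fold DMSO stock dilutions, final DMSO ≤0.1%. Viability read as infrared fluorescence (ex 684, em 708 nm). IC50 is the 50% emission reduction versus DMSO control, from nonlinear fits. Triplicate wells.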

[3] = Selectivity index, ratio of CC50 for BALB/c mouse splenocytes to IC50 for amastigote stage of iRFP expressing Leishmania infantum BCN150 infected in BALB/c mouse splenocytes; format: toxicity, cell-based; conditions: read-out: Ratio CC50/IC50; summary of the method: as §2
[4] = Cytotoxicity against BALB/c mouse splenocytes assessed as decrease in […] viability after 72 hrs by Alamar blue assay; format: cell-based, Splenocyte
Summary of the method: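 Uninfected BALB/c mouse splenocytes, obtained and cultured as for the explants (RPMI, 20% FCS), exposed to compounds at 100 to 0.8 μM for 72 h at 37 °C. Viability read by Alamar Blue. CC50 taken from dose-response curves. Mean ± sd of at least three experiments in triplicate.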

[5] = Inhibition of Leishmania donovani Top1B expressed in Top1B deficient Saccharomyces cerevisiae EKY3 assessed as decrease in relaxation of supercoiled pSK DNA preincubated for 15 mins followed by DNA addition and measured after 1 to 16 mins by agarose gel electrophoresis; conditions: for pIC50: read-out: IC50; summary of the method: as §1

Row | Compound | pIC50 (DNA topoisomerase 1) | pIC50 (Leishmania infantum [1]) | inhibition (Leishmania donovani) | pIC50 (Leishmania infantum [2]) | selectivity ratio [3] | CC50 at 72 h [4] | pIC50 [5] | IC50 (DNA topoisomerase 1) | IC50 [5]
1 | c1ccc(-c2cc(-c3ccccc3)c3ncccc3n2)cc1 | 4.95 | 5.07 | Active | 4.57 | 6.5 | 54.8 µM |  |  | 
2 | Fc1ccc(-c2cc(-c3ccccc3)c3ncccc3n2)cc1F | 4.14 | 5.55 |  | < 4.00 | 7.7 | 21.7 µM | 4.12 |  | 
3 | C[C@@H]1[C@H](O)[C@@H](C)/C=C/C=C/C=C/C=C/C=C/C=C/C=C/[C@H](O[C@@H]2O[C@H](C)[C@@H](O)[C@H](N)[C@@H]2O)C[C@@H]2O[C@](O)(C[C@@H](O)C[C@@H](O)[C@H](O)CC[C@@H](O)C[C@@H](O)CC(=O)O[C@H]1C)C[C@H](O)[C@H]2C(=O)O [AMPHOTERICIN B] |  |  |  |  | > 62.5 | > 20 µM |  |  | 
4 | O=[N+]([O-])c1cccc(-c2cc(-c3ccccc3)c3ncccc3n2)c1 |  | 5.99 |  | 4.10 | 143 | 146 µM |  | Not Active | 
5 | Cc1c(-c2ccc(C(F)(F)F)cc2)nc2cccnc2c1-c1ccccc1 | 4.15 | 5.63 |  | < 4.00 | 53.2 | 126 µM | 4.12 |  | 
6 | COc1ccc(-c2cc(-c3ccc([N+](=O)[O-])cc3)nc3cccnc23)cc1 |  | 6.24 |  | 4.68 | 187 | 109 µM |  | Not Active | Not Active
7 | FC(F)(F)c1ccc(-c2cc(-c3ccccc3)c3ncccc3n2)cc1 | 4.14 | 6.33 |  | 4.43 | 140 | 65.7 µM | 4.16 |  | 
8 | COc1ccc(-c2cc(-c3ccc(F)cc3)nc3cccnc23)cc1 |  | 6.12 |  | 4.01 | 31.8 | 24.2 µM |  | Not Active | Not Active
9 | CC[C@@]1(O)C(=O)OCc2c1cc1n(c2=O)Cc2cc3ccccc3nc2-1 [CAMPTOTHECIN] |  |  |  |  |  |  | 4.12 |  | 
10 | FC(F)(F)c1ccc(-c2cc(-c3ccsc3)c3ncccc3n2)cc1 | 4.09 | 5.44 |  | < 4.00 | 49.4 | 181 µM | 4.20 |  | 
11 | COc1ccc(-c2cc(-c3ccc(C(F)(F)F)cc3)nc3cccnc23)cc1 |  | 5.65 |  | < 4.00 | 67.1 | 152 µM |  | Not Active | 
12 | FC(F)(F)c1ccc(-c2cc(-c3ccc(C(F)(F)F)cc3)c3ncccc3n2)cc1 | 4.29 | 5.02 |  | < 4.00 | 18.8 | 178 µM |  |  | 
13 | Fc1ccc(-c2cc(-c3ccsc3)c3ncccc3n2)cc1 | 4.36 | 5.10 |  | 4.17 | 4.1 | 32.5 µM | 4.31 |  | 
14 | COc1cccc(-c2cc(-c3ccccc3)c3ncccc3n2)c1 | 4.09 | 6.24 |  | < 4.00 | 272 | 157 µM |  |  | 
15 | Fc1ccc(-c2cc(-c3ccccc3)c3ncccc3n2)cc1 | 4.14 | 5.13 |  | < 4.00 | 16.7 | 124 µM | 4.09 |  | 
16 | O=[N+]([O-])c1cccc(-c2cc(-c3ccc(-c4ccccc4)cc3)c3ncccc3n2)c1 | 4.17 | 6.54 |  | 4.82 | 104 | 30.1 µM | 4.10 |  | 
17 | COc1ccc(-c2cc(-c3cccc([N+](=O)[O-])c3)nc3cccnc23)cc1 |  | 5.42 |  | 4.35 | 35.1 | 133 µM |  | Not Active | Not Active
18 | Fc1ccc(-c2cc(-c3ccc(-c4ccccc4)cc3)c3ncccc3n2)cc1 | 4.08 | 5.30 |  | 4.35 | 30.2 | 153 µM | 4.24 |  | 

Reference: ChEMBL document CHEMBL4152236, “Substituted 1,5-naphthyridine derivatives as novel antileishmanial agents. Synthesis and biological evaluation” (Eur J Med Chem, 2018)
